# Article PMC8756568 (ACS Omega, 2021)
# Legend:
# B16F10 cells = assay: cellular internalization in B16F10 cells; format: cell-based, mouse; conditions: n = 3
# Huh-7 cells = assay: cellular uptake in Huh-7 cells; format: cell-based, human; conditions: n = 3
# Method in brief: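 Huh-7 cells were seeded at 1×10^5 per well in DMEM/10% FBS. Radiolabeled tracer (740 KBq/1 mL medium) was added, with incubation at 37 or 4 °C for 5, 10, 20, 40, 60 and 80 min. Cells were washed three times with cold PBS and lysed in 0.5 M NaOH. Lysate radioactivity was gamma-counted.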
substance,measurement,setting,value
NODAGA-Ahx-CWRLRWHSPLKGM-OH [[^64Cu]CM-3],in vitro cellular internalization,B16F10 cells,weaker binding
same,in vitro cellular internalization,Huh-7 cells,weaker binding
